For series [1], the system named is DU145 (human prostate cell line). Nature of the series: MTT cytotoxicity assay, DU145. It is filed as cell-based. The settings on record: DU-145, 48 h, read-out: IC50 DU145. The essentials:
(§1)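 ATCC cells grown in DMEM with 10% FBS, 2 mM L-glutamine and 100 μg/mL penicillin–streptomycin at 37 °C, 5% CO2. Medium refreshed, 10 μL of 12 mM MTT stock added, then 4 h in the dark at 37 °C. Formazan dissolved in DMSO and read at 570 nm against media-only blanks. Three independent experiments; IC50 by linear regression.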
In general terms: Tetrazolium assays rely on reduction of a dye to a coloured formazan, in cell work by metabolically active cells.

In series [2] the test system is SKBR-3 (human breast cancer cell line). Nature of the series: MTT cytotoxicity assay, SKBR-3. It is filed as cell-based. The settings on record: SK-BR-3, 48 h, read-out: IC50 SKBR-3. The gist of the method: as §1
Series [3] deals with HEK-293 (human embryonic kidney cell line). In words: MTT cytotoxicity assay, HEK-293. The settings on record: HEK293, 48 h, read-out: IC50 HEK-293. It counts as cell-based.
Series [4] relates to HepG2 (Human hematoma cell line). Nature of the series: MTT cytotoxicity assay, HEPG2. It is filed as cell-based. The conditions noted are these: HepG2, 48 h, read-out: IC50 HEPG2. The gist of the method: as §1
Series [5] relates to erythrocytes (heparinized human blood). In words: Erythrocyte osmotic fragility. It counts as cell-based. The settings on record: 1 μL of 10 mg mL^−1 stock, 37 °C, 30 min.
For the next series, the system named is Swiss albino mice. Nature of the series: In vivo acute oral toxicity of compound 5n. The settings on record: for ALKP / Albumin / Bilirubin / Body weight / Cholesterol / Creatinine / Haemoglobin / RBC / SGOT / SGPT / Serum protein / Triglycerides / WBC: n = 6. The essentials: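 30 Swiss albino mice (15 male, 15 female; 22–25 g), 7-day acclimatization, 22 ± 5 °C, 12 h light/dark, standard feed and water ad libitum. Five groups of 3 male + 3 female. Single oral dose of test compound at 5, 50, 300 or 1000 mg kg−1, suspended in gum acacia and 0.7% CMC; controls received vehicle. Clinical observation, body weight, haematology, serum biochemistry, organ weights; mean ± SE, n = 6, compared with control.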

Where [6] appears, read: single acute oral dose 5, 50, 300, 1000 mg kg^−1.
Where [7] appears, read: single oral dose 5 mg kg^−1, mean ± SE.
The mark [8] stands for this setting: single oral dose 50 mg kg^−1, mean ± SE.
[9] abbreviates: single oral dose 300 mg kg^−1, mean ± SE.
The mark [10] stands for this setting: single oral dose 1000 mg kg^−1, mean ± SE.

Entries after “also recorded” stand apart in the source; their conditions may differ.

Take `CCCCCOc1ccccc1C(=O)/C=C/C=C/c1ccccc1` [Compound 5m, (2E,4E)-1-(2-(Pentyloxy)phenyl)-5-phenylpenta-2,4-dien-1-one]: the IC50 (commonly the concentration at which inhibition is half-maximal) in series [1] was found to be 126.8 ± 0.2 µM; in series [2] it was 125 ± 6 µM; in series [3], 104 ± 7.3 µM; in series [4], 33.2 ± 0.7 µM.
With `O=C(/C=C/C=C/c1ccccc1)c1ccccc1OCc1cccc(Cl)c1` [Compound 5a, (2E,4E)-1-(2-((3-Chlorobenzyl)oxy)phenyl)-5-phenylpenta-2,4-dien-1-one], the 50% inhibitory concentration (IC50) worked out at 45.2 ± 2.1 µM in series [1], 20.8 ± 1.7 µM in series [2], 30.1 ± 8.3 µM in series [3] and 40.3 ± 2.9 µM in series [4].
As to `O=C(/C=C/C=C/c1ccccc1)c1ccccc1OCCBr` [Compound 5n, (2E,4E)-1-(2-(2-Bromoethoxy)phenyl)-5-phenylpenta-2,4-dien-1-one], in series [5], the “MEF50 (Mean Erythrocyte Fragility; concentration of PBS at which 50% of erythrocytes undergo hemolysis)” value turned out to be 0.457. Moreover, in series [1], the IC50 stood at 8.72 ± 1.8 µM. Also, in the series on Swiss albino mice (oral), the “Dose well tolerated / safe as a single acute oral dose” value is given as “up to 1000 mg kg^−1”. Besides, in the series with Swiss albino mice (setting [6]), the “Gross pathology, absolute and relative organ weights” value was “no significant abnormalities in absolute or relative organ weights”; the “Morbidity, mortality, abnormal clinical signs” value is recorded as “no morbidity, mortality, or abnormal clinical signs; also recorded: no morbidity, mortality”. In the series with Swiss albino mice (setting [7]), this molecule gave an ALKP of 170.67 ± 13.43 U L^−1, an Albumin of 2.55 ± 0.19 g/dL, a Bilirubin of 0.50 ± 0.00 mg/dL and a Body weight of 31.33 ± 1.54 g. Further, in the series with Swiss albino mice (setting [7]), the Cholesterol turned out to be 113.94 ± 4.49 mg/dL, the Creatinine is 0.92 ± 0.08 mg/dL, the Haemoglobin is 12.74 ± 0.51 g/dL and the RBC is 8.20 ± 0.60 million per mm^3. Besides, in the series with Swiss albino mice (setting [7]), the SGOT is 20.84 ± 0.88 U L^−1, the SGPT was 16.76 ± 0.67 U L^−1, the Serum protein is 5.85 ± 0.13 mg/mL and the Triglycerides was 111.43 ± 4.39 mg/dL. The WBC in the series with Swiss albino mice (setting [7]) was 9.48 ± 0.68 1000*/mm^3. In the series on Swiss albino mice (setting [8]), this molecule had an ALKP of 164.25 ± 13.54 U L^−1, an Albumin of 2.58 ± 0.07 g/dL, a Bilirubin of 0.51 ± 0.00 mg/dL and a Body weight of 28.33 ± 0.72 g. In the series with Swiss albino mice (setting [8]), this molecule returned a Cholesterol of 110.16 ± 3.57 mg/dL, a Creatinine of 0.86 ± 0.06 mg/dL, a Haemoglobin of 12.68 ± 0.67 g/dL and an RBC of 7.77 ± 0.66 million per mm^3. In the series on Swiss albino mice (setting [8]), this molecule showed an SGOT of 20.60 ± 1.71 U L^−1, an SGPT of 18.63 ± 0.59 U L^−1, a Serum protein of 5.76 ± 0.16 mg/mL and a Triglycerides of 111.02 ± 5.61 mg/dL. Besides, the WBC in the series on Swiss albino mice (setting [8]) is 9.54 ± 0.79 1000*/mm^3. In the series with Swiss albino mice (setting [9]), this molecule displayed an ALKP of 173.23 ± 14.47 U L^−1, an Albumin of 2.55 ± 0.19 g/dL, a Bilirubin of 0.49 ± 0.02 mg/dL and a Body weight of 31.82 ± 0.96 g. In addition, in the series on Swiss albino mice (setting [9]), the Cholesterol came out at 111.51 ± 3.48 mg/dL, the Creatinine came out at 0.90 ± 0.13 mg/dL, the Haemoglobin is 12.68 ± 0.71 g/dL and the RBC is recorded as 7.34 ± 0.38 million per mm^3. Further, in the series with Swiss albino mice (setting [9]), the SGOT amounted to 19.39 ± 1.51 U L^−1, the SGPT came to 18.03 ± 0.64 U L^−1, the Serum protein came to 5.86 ± 0.18 mg/mL and the Triglycerides worked out at 110.41 ± 3.90 mg/dL. The WBC in the series with Swiss albino mice (setting [9]) is 10.13 ± 0.50 1000*/mm^3. For the same molecule, in the series on Swiss albino mice (setting [10]), the ALKP is on record as 170.75 ± 6.26 U L^−1, the Albumin came to 2.70 ± 0.09 g/dL, the Bilirubin was 0.47 ± 0.04 mg/dL and the Body weight is recorded as 27.92 ± 1.30 g. In the series with Swiss albino mice (setting [10]), the Cholesterol came out at 107.82 ± 3.48 mg/dL, the Creatinine turned out to be 0.97 ± 0.09 mg/dL, the Haemoglobin is 12.42 ± 0.55 g/dL and the RBC was 7.54 ± 0.62 million per mm^3. In the series on Swiss albino mice (setting [10]), this molecule came in with an SGOT of 19.73 ± 1.43 U L^−1, an SGPT of 17.55 ± 1.23 U L^−1, a Serum protein of 5.93 ± 0.13 mg/mL and a Triglycerides of 108.74 ± 2.77 mg/dL. Moreover, the IC50 in series [2] stood at 7.69 ± 2.8 µM. Moreover, in series [3], the IC50 worked out at 18.5 ± 1.1 µM. The IC50 in series [4] stood at 9.38 ± 1.6 µM.
For the molecule `O=C(/C=C/C=C/c1ccccc1)c1ccccc1OCc1ccc(Cl)c(Cl)c1` [Compound 5b, (2E,4E)-1-(2-((3,4-dichlorobenzyl)oxy)phenyl)-5-phenylpenta-2,4-dien-1-one], in series [5], the “MEF50 (Mean Erythrocyte Fragility; concentration of PBS at which 50% of erythrocytes undergo hemolysis)” value came to 0.538. Further, the IC50 is 17.9 ± 3.4 µM in series [1], 22.4 ± 2.4 µM in series [2], 20.4 ± 1.6 µM in series [3] and 9.19 ± 0.6 µM in series [4].
In the case of `O=C(/C=C/C=C/c1ccccc1)c1ccccc1O` [Compound 3, (2E,4E)-1-(2-hydroxyphenyl)-5-phenylpenta-2,4-dien-1-one], the 50% inhibitory concentration (IC50) in series [1] worked out at 83.5 ± 7.3 µM; in series [2] it was 20.8 ± 4.1 µM; in series [3] it was 67.4 ± 9.1 µM; in series [4] it was 40.1 ± 2 µM.
On to `O=C(/C=C/C=C/c1ccccc1)c1ccccc1OCc1ccc(Cl)cc1` [Compound 5c, (2E,4E)-1-(2-((4-Chlorobenzyl)oxy)phenyl)-5-phenylpenta-2,4-dien-1-one], for which the IC50 in series [1] came out at 47.1 ± 4.5 µM; in series [2], 30.7 ± 2 µM; in series [3], 22.3 ± 1.2 µM; in series [4], 40.17 ± 0.2 µM.
The matching figures for `O=C(/C=C/C=C/c1ccccc1)c1ccccc1OCc1ccc(Br)cc1` [Compound 5g, (2E,4E)-1-(2-((4-Bromobenzyl)oxy)phenyl)-5-phenylpenta-2,4-dien-1-one]: 16.9 ± 2.3 µM, 15.7 ± 2.8 µM, 27.6 ± 4.2 µM and 25.8 ± 1.6 µM.
Take `N#Cc1ccccc1COc1ccccc1C(=O)/C=C/C=C/c1ccccc1` [Compound 5i, 2-((2-((2E,4E)-5-Phenylpenta-2,4-dienoyl)phenoxy)methyl) benzonitrile]: the IC50 worked out at 68.4 ± 2.8 µM in series [1], 75.3 ± 2.1 µM in series [2], 48.2 ± 5 µM in series [3] and 42 ± 2.1 µM in series [4].
As for `O=c1c(O)c(-c2ccc(O)c(O)c2)oc2cc(O)cc(O)c12` [Quercetin, reference compound], the “MEF50 (Mean Erythrocyte Fragility; concentration of PBS at which 50% of erythrocytes undergo hemolysis)” value in series [5] stood at 0.431.
As to `O=C(/C=C/C=C/c1ccccc1)c1ccccc1OCc1ccccc1` [Compound 5k, (2E,4E)-1-(2-(Benzyloxy)phenyl)-5-phenylpenta-2,4-dien-1-one], the IC50 in series [1] stood at 55.6 ± 3.7 µM; in series [2], 80.3 ± 8.7 µM; in series [3], 109.4 ± 0.7 µM; in series [4], 46.6 ± 1.4 µM.
In the case of `O=C(/C=C/C=C/c1ccccc1)c1ccccc1OCc1ccc(F)cc1` [Compound 5e, (2E,4E)-1-(2-((4-Fluorobenzyl)oxy)phenyl)-5-phenylpenta-2,4-dien-1-one], the IC50 in series [1] is 278.6 ± 1.7 µM; in series [2], 56.1 ± 1.8 µM; in series [3], 49.8 ± 2.8 µM; in series [4], 282 ± 5.7 µM.
For `O=C(/C=C/C=C/c1ccccc1)c1ccccc1OCc1ccccc1Br` [Compound 5h, (2E,4E)-1-(2-((2-Bromobenzyl)oxy)phenyl)-5-phenylpenta-2,4-dien-1-one] the same measures were 28.6 ± 2.2 µM, 244 ± 4.7 µM, 23.4 ± 4.7 µM and 45 ± 3.3 µM.
Regarding `COc1cccc2c1C(=O)c1c(O)c3c(c(O)c1C2=O)C[C@@](O)(C(=O)CO)C[C@@H]3O[C@H]1C[C@H](N)[C@H](O)[C@H](C)O1` [Doxorubicin, reference compound], the IC50 in series [1] was 0.45 ± 0.52 µM; in series [2], 0.7 ± 0.56 µM; in series [4], 2.5 ± 1.42 µM.
In the case of `O=C(/C=C/C=C/c1ccccc1)c1ccccc1OCc1ccccc1Cl` [Compound 5d, (2E,4E)-1-(2-((2-Chlorobenzyl)oxy)phenyl)-5-phenylpenta-2,4-dien-1-one], the IC50 in series [1] is 46.1 ± 1.1 µM; in series [2] it was 75.9 ± 4.8 µM; in series [3], 203 ± 5.3 µM; in series [4] it was 41.4 ± 3.9 µM.
The matching figures for `Cc1ccc(COc2ccccc2C(=O)/C=C/C=C/c2ccccc2)cc1` [Compound 5j, (2E,4E)-1-(2-((4-Methylbenzyl)oxy)phenyl)-5-phenylpenta-2,4-dien-1-one]: 21.3 ± 5.6 µM, 7.87 ± 2.1 µM, 23.6 ± 1.4 µM and 25.7 ± 1.5 µM.
